ChEMBL document CHEMBL4138284, “Biomimetic Stereoselective Sulfa-Michael Addition Leads to Platensimycin and Platencin Sulfur Analogues against Methicillin-Resistant Staphylococcus aureus” (J Nat Prod, 2018)
Values after ≈ are worked out from the molar mass of the structure shown.

Assays:
[1] = system: Staphylococcus aureus; assay: Antibacterial activity against methicillin-resistant Staphylococcus aureus isolate 8 incubated overnight by agar dilution method; format: functional
How it was run: (§1)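 MIC by agar dilution. Strains were grown overnight in LB broth and diluted, then about 10^4 CFU (2 μL spots) were spotted onto LB agar plates containing test compound at 0.5 to 8 μg mL−1 agar. Plates were incubated overnight at 37 °C and inspected for growth. Clinical MSSA and MRSA isolates came from local hospitals.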

[2] = system: Staphylococcus aureus; assay: Antibacterial activity against methicillin-resistant Staphylococcus aureus isolate 6 incubated overnight by agar dilution method; format: functional; how it was run: as §1
[3] = system: Staphylococcus aureus; assay: Antibacterial activity against methicillin-sensitive Staphylococcus aureus isolate 3 incubated overnight by agar dilution method; format: functional; how it was run: as §1
[4] = system: Staphylococcus aureus; assay: Antibacterial activity against Staphylococcus aureus ATCC 29213 incubated overnight by agar dilution method; format: functional; how it was run: as §1
[5] = system: Staphylococcus aureus; assay: Antibacterial activity against methicillin-sensitive Staphylococcus aureus isolate 4 incubated overnight by agar dilution method; format: functional; how it was run: as §1
[6] = system: Staphylococcus aureus; assay: Antibacterial activity against methicillin-resistant Staphylococcus aureus isolate 11 incubated overnight by agar dilution method; format: functional; how it was run: as §1
[7] = system: Staphylococcus aureus; assay: Antibacterial activity against methicillin-resistant Staphylococcus aureus isolate 10 incubated overnight by agar dilution method; format: functional; how it was run: as §1
[8] = system: Staphylococcus aureus; assay: Antibacterial activity against methicillin-resistant Staphylococcus aureus isolate 7 incubated overnight by agar dilution method; format: functional; how it was run: as §1
[9] = system: Staphylococcus aureus; assay: Antibacterial activity against methicillin-sensitive Staphylococcus aureus isolate 1 incubated overnight by agar dilution method; format: functional; how it was run: as §1
[10] = system: Staphylococcus aureus; assay: Antibacterial activity against methicillin-resistant Staphylococcus aureus isolate 5 incubated overnight by agar dilution method; format: functional; how it was run: as §1
[11] = system: Staphylococcus aureus; assay: Antibacterial activity against methicillin-resistant Staphylococcus aureus isolate 9 incubated overnight by agar dilution method; format: functional; how it was run: as §1
[12] = system: Staphylococcus aureus; assay: Antibacterial activity against methicillin-sensitive Staphylococcus aureus isolate 2 incubated overnight by agar dilution method; format: functional; how it was run: as §1
[13] = Stability of the compound in PBS at pH 5.8 at 0.1 mg/ml after 16 hrs by HPLC analysis; format: physicochemical; details: buffer, pH 5.8, 16 h
How it was run: (§2)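 Compound at 0.1 mg mL−1 dissolved in 1 mM PBS at the stated pH. Held at 37 °C for 16 h. Remaining compound and retro-Michael reversion products analysed by HPLC.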

[14] = Stability of the compound in PBS at pH 7.1 at 0.1 mg/ml after 16 hrs by HPLC analysis; format: physicochemical; details: buffer, pH 7.1, 16 h; how it was run: as §2

Compound: C[C@]12C[C@]34C[C@@H]1C[C@H](O2)[C@H]3[C@](C)(CCC(=O)Nc1c(O)ccc(C(=O)O)c1O)C(=O)C[C@@H]4SC(=O)c1ccc([N+](=O)[O-])cc1
- MIC [1]: 1 µg/mL (≈ 1.6 µM)
- MIC [2]: 1 µg/mL (≈ 1.6 µM)
- MIC [3]: 1 µg/mL (≈ 1.6 µM)
- MIC [4]: 1 µg/mL (≈ 1.6 µM)
- MIC [5]: 1 µg/mL (≈ 1.6 µM)
- MIC [6]: 8 µg/mL (≈ 12.8 µM)
- MIC [7]: 1 µg/mL (≈ 1.6 µM)
- MIC [8]: 2 µg/mL (≈ 3.2 µM)
- MIC [9]: 1 µg/mL (≈ 1.6 µM)
- MIC [10]: 2 µg/mL (≈ 3.2 µM)
- MIC [11]: 1 µg/mL (≈ 1.6 µM)
- MIC [12]: 1 µg/mL (≈ 1.6 µM)

Compound: CC(=O)NC[C@H]1CN(c2ccc(N3CCOCC3)c(F)c2)C(=O)O1 [LINEZOLID]
- MIC [1]: 1 µg/mL (≈ 2.96 µM)
- MIC [2]: 1 µg/mL (≈ 2.96 µM)
- MIC [3]: 1 µg/mL (≈ 2.96 µM)
- MIC [4]: 1 µg/mL (≈ 2.96 µM)
- MIC [5]: 1 µg/mL (≈ 2.96 µM)
- MIC [6]: 1 µg/mL (≈ 2.96 µM)
- MIC [7]: 1 µg/mL (≈ 2.96 µM)
- MIC [8]: 1 µg/mL (≈ 2.96 µM)
- MIC [9]: 1 µg/mL (≈ 2.96 µM)
- MIC [10]: 1 µg/mL (≈ 2.96 µM)
- MIC [11]: 1 µg/mL (≈ 2.96 µM)
- MIC [12]: 1 µg/mL (≈ 2.96 µM)

Compound: C[C@]12C[C@]34C[C@@H]1C[C@H](O2)[C@H]3[C@](C)(CCC(=O)Nc1c(O)ccc(C(=O)O)c1O)C(=O)C[C@@H]4SC(=O)Cc1ccc(F)cc1
- MIC [1]: 2 µg/mL (≈ 3.27 µM)
- MIC [2]: 2 µg/mL (≈ 3.27 µM)
- MIC [3]: 2 µg/mL (≈ 3.27 µM)
- MIC [4]: 2 µg/mL (≈ 3.27 µM)
- MIC [5]: 1 µg/mL (≈ 1.63 µM)
- MIC [6]: 4 µg/mL (≈ 6.54 µM)
- MIC [7]: 2 µg/mL (≈ 3.27 µM)
- MIC [8]: 4 µg/mL (≈ 6.54 µM)
- MIC [9]: 2 µg/mL (≈ 3.27 µM)
- MIC [10]: 2 µg/mL (≈ 3.27 µM)
- MIC [11]: 2 µg/mL (≈ 3.27 µM)
- MIC [12]: 1 µg/mL (≈ 1.63 µM)

Compound: C[C@]12C[C@]34C[C@@H]1C[C@H](O2)[C@H]3[C@](C)(CCC(=O)Nc1c(O)ccc(C(=O)O)c1O)C(=O)C[C@@H]4SC(=O)c1cccc(F)c1
- MIC [1]: 1 µg/mL (≈ 1.67 µM)
- MIC [2]: 1 µg/mL (≈ 1.67 µM)
- MIC [3]: 1 µg/mL (≈ 1.67 µM)
- MIC [4]: 2 µg/mL (≈ 3.35 µM)
- MIC [5]: 1 µg/mL (≈ 1.67 µM)
- MIC [6]: 2 µg/mL (≈ 3.35 µM)
- MIC [7]: 1 µg/mL (≈ 1.67 µM)
- MIC [8]: 2 µg/mL (≈ 3.35 µM)
- MIC [9]: 1 µg/mL (≈ 1.67 µM)
- MIC [10]: 1 µg/mL (≈ 1.67 µM)
- MIC [11]: 1 µg/mL (≈ 1.67 µM)
- MIC [12]: 1 µg/mL (≈ 1.67 µM)

Compound: C=C1C[C@@]23CCC1C[C@@H]2[C@](C)(CCC(=O)Nc1c(O)ccc(C(=O)O)c1O)C(=O)C[C@@H]3SC(=O)c1ccccc1 (single isomer, unassigned)
- MIC [1]: 2 µg/mL (≈ 3.55 µM)
- MIC [2]: 2 µg/mL (≈ 3.55 µM)
- MIC [3]: 1 µg/mL (≈ 1.77 µM)
- MIC [4]: 4 µg/mL (≈ 7.1 µM)
- MIC [5]: 1 µg/mL (≈ 1.77 µM)
- MIC [6]: 2 µg/mL (≈ 3.55 µM)
- MIC [7]: 1 µg/mL (≈ 1.77 µM)
- MIC [8]: 4 µg/mL (≈ 7.1 µM)
- MIC [9]: 1 µg/mL (≈ 1.77 µM)
- MIC [10]: 2 µg/mL (≈ 3.55 µM)
- MIC [11]: 2 µg/mL (≈ 3.55 µM)
- MIC [12]: 1 µg/mL (≈ 1.77 µM)

Compound: C[C@]12C[C@]34C[C@@H]1C[C@H](O2)[C@H]3[C@](C)(CCC(=O)Nc1c(O)ccc(C(=O)O)c1O)C(=O)C[C@@H]4SC(=O)c1ccc2ccccc2c1
- MIC [1]: 1 µg/mL (≈ 1.59 µM)
- MIC [2]: 1 µg/mL (≈ 1.59 µM)
- MIC [3]: 0.5 µg/mL (≈ 0.794 µM)
- MIC [4]: 2 µg/mL (≈ 3.18 µM)
- MIC [5]: 0.5 µg/mL (≈ 0.794 µM)
- MIC [6]: 4 µg/mL (≈ 6.35 µM)
- MIC [7]: 1 µg/mL (≈ 1.59 µM)
- MIC [8]: 4 µg/mL (≈ 6.35 µM)
- MIC [9]: 1 µg/mL (≈ 1.59 µM)
- MIC [10]: 2 µg/mL (≈ 3.18 µM)
- MIC [11]: 1 µg/mL (≈ 1.59 µM)
- MIC [12]: 0.5 µg/mL (≈ 0.794 µM)

Compound: C[C@]12C[C@]34C[C@@H]1C[C@H](O2)[C@H]3[C@](C)(CCC(=O)Nc1c(O)ccc(C(=O)O)c1O)C(=O)C[C@@H]4SC(=O)c1cccc(C(F)(F)F)c1
- MIC [1]: 1 µg/mL (≈ 1.54 µM)
- MIC [2]: 1 µg/mL (≈ 1.54 µM)
- MIC [3]: 1 µg/mL (≈ 1.54 µM)
- MIC [4]: 2 µg/mL (≈ 3.09 µM)
- MIC [5]: 0.5 µg/mL (≈ 0.772 µM)
- MIC [6]: 2 µg/mL (≈ 3.09 µM)
- MIC [7]: 1 µg/mL (≈ 1.54 µM)
- MIC [8]: 2 µg/mL (≈ 3.09 µM)
- MIC [9]: 1 µg/mL (≈ 1.54 µM)
- MIC [10]: 1 µg/mL (≈ 1.54 µM)
- MIC [11]: 1 µg/mL (≈ 1.54 µM)
- MIC [12]: 1 µg/mL (≈ 1.54 µM)

Compound: COc1ccc(C(=O)S[C@H]2CC(=O)[C@@](C)(CCC(=O)Nc3c(O)ccc(C(=O)O)c3O)[C@@H]3[C@@H]4C[C@H]5C[C@]23C[C@]5(C)O4)cc1
- MIC [1]: 1 µg/mL (≈ 1.64 µM)
- MIC [2]: 1 µg/mL (≈ 1.64 µM)
- Stability [13]: Stable
- MIC [3]: 1 µg/mL (≈ 1.64 µM)
- MIC [4]: 1 µg/mL (≈ 1.64 µM)
- MIC [5]: 1 µg/mL (≈ 1.64 µM)
- MIC [6]: 2 µg/mL (≈ 3.28 µM)
- Stability [14]: Stable
- MIC [7]: 1 µg/mL (≈ 1.64 µM)
- MIC [8]: 2 µg/mL (≈ 3.28 µM)
- MIC [9]: 1 µg/mL (≈ 1.64 µM)
- MIC [10]: 2 µg/mL (≈ 3.28 µM)
- MIC [11]: 1 µg/mL (≈ 1.64 µM)
- MIC [12]: 1 µg/mL (≈ 1.64 µM)

Compound: C=C1C[C@@]23CCC1C[C@@H]2[C@](C)(CCC(=O)Nc1c(O)ccc(C(=O)O)c1O)C(=O)C[C@@H]3SC(C)=O (single isomer, unassigned)
- MIC [1]: 2 µg/mL (≈ 3.99 µM)
- MIC [2]: 2 µg/mL (≈ 3.99 µM)
- Stability [13]: Stable
- MIC [3]: 1 µg/mL (≈ 1.99 µM)
- MIC [4]: 4 µg/mL (≈ 7.97 µM)
- MIC [5]: 1 µg/mL (≈ 1.99 µM)
- MIC [6]: 4 µg/mL (≈ 7.97 µM)
- Stability [14]: Stable
- MIC [7]: 2 µg/mL (≈ 3.99 µM)
- MIC [8]: 2 µg/mL (≈ 3.99 µM)
- MIC [9]: 1 µg/mL (≈ 1.99 µM)
- MIC [10]: 2 µg/mL (≈ 3.99 µM)
- MIC [11]: 2 µg/mL (≈ 3.99 µM)
- MIC [12]: 1 µg/mL (≈ 1.99 µM)
